Assay outcomes from PubChem.
An excerpt weighted towards active compounds, which were near 2.7% of everything screened.
RAM inhibit: yeast RAM network inhibition; S. cerevisiae dse1pr::URA3 reporter, 5-FOA growth OD615, 2 d; analog-sensitive cbk1-as2 kinase mutant strain; inhibition, % at 50 µM; actives 1.8% (n = 190,000);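 active = inhibition above a set limit, 3 SD over mean compound inhibition, cut at about 8.4% in these data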;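 note: inhibition rescues growth on 5-FOA so higher OD means more RAM inhibition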
sdo1 growth: sdo1-depleted yeast growth rescue | S. cerevisiae sdo1-depleted JHY4D growth rescue, OD600 30 h; stronger effect = higher value; pdr5 snq2 efflux-pump mutant strain | z-score at 10 µM | actives 0.21% (n = 140,000) | AID 817;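 active = z-score above 3 at both the 24 hr and the 30 hr optical density reads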
Yeast growth inh: reduces growth of yeast BB579 in restrictive medium; inhibition, % at 10 µM; AID 804; S. cerevisiae BB579 growth, OD615, 48 h; actives 0.51% (n = 140,000);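 active = inhibition above a set limit, 3 SD over the mean compound inhibition, cut at about 44% in these data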
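Assay system: S. cerevisiae DeaD strain BB579 yeast. Medium: CSMM-D restrictive synthetic medium containing dextrose (glucose). Times: 4 h cell preincubation, 48 h compound exposure, 30 °C humidified. Signal: OD615 turbidity measurement. Benchmarks: positive control amphotericin B 10 µg/mL.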
Yeast life ext: extends the lifespan of yeast. inhibition of the nicotinamide effect, % at 10 µM. S. cerevisiae growth with nicotinamide, OD615; deaD strain in restrictive glucose medium. actives 0.68% (n = 130,000);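 active = inhibition above a set limit, placed 3 SD over the median of all compounds, cut at about 26% in these data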
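Material: Modified budding yeast, DeaD strain | Medium: Restrictive glucose medium | Probe or stimulus: 1.5 mM nicotinamide | Dosing: Single dose 10 µM compound, 0.25% DMSO | Times: 48 h at 30 °C | Technique: OD615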
RAM 5-FOA: restores 5-FOA growth of efflux-deficient yeast | shares compounds with RAM inhibit | S. cerevisiae efflux-deficient reporter strain, 5-FOA growth OD615, 2 days | max inhibition, % | 1,200 tested, under 10 active | AID 1305; call rule not given here
Large screens that a line does not name were inactive (follow-up assays come after a bar, where shown).

CCOC(=O)c1c(NC(=O)CSc2nnc(-c3ccco3)o2)sc(C)c1C	RAM inhibit 12 | RAM 5-FOA inactive
O=C1ON=C(c2ccccc2)/C1=C/c1ccco1	none (no result: sdo1 growth, Yeast growth inh, Yeast life ext)
Cc1cc(C(=O)Nc2nnc(C3CCCCC3)s2)no1	none
COc1cccc(C(=O)NN2C(=O)C3C4C=CC(O4)C3C2=O)c1 (stereo not given)	none
CCN(CC)c1ccc(CN2CCC(C(=O)NCc3ccc(C)cc3)CC2)cc1	none (no result: sdo1 growth, Yeast growth inh, Yeast life ext)
CCOC(=O)c1oc2ccc(Br)cc2c1CSc1nnc(C)s1	RAM inhibit 17 | RAM 5-FOA inactive
O=C(NCc1ccco1)c1cccc2c1C(=O)N(C1CCCCC1)C2	none
CCN(/C=N/S(=O)(=O)c1ccc(Cl)cc1)CC	none (no result: sdo1 growth, Yeast growth inh, Yeast life ext)
C=CCn1c(SCc2csc(C)n2)nc2sc3c(c2c1=O)CCCCC3	RAM inhibit 17 | RAM 5-FOA inactive
CCN(CC(O)CON=C1c2ccccc2-c2ccccc21)S(=O)(=O)c1ccc(C)cc1 (stereo not given)	RAM inhibit 15 | RAM 5-FOA inactive
Cc1ccccc1C(=O)N[C@H](C(=O)OCC(=O)c1ccc[nH]1)C(C)C	none
N#Cc1ccsc1NC(=O)COC(=O)c1cc2ccccc2cc1O	none
CCOC(=O)c1c(NC(=O)CN2CCCc3ccccc32)sc(C)c1C	RAM inhibit 14 | RAM 5-FOA inactive
CNC(=O)COC(=O)COc1ccc2c(C)cc(=O)oc2c1	none (no result: sdo1 growth, Yeast growth inh, Yeast life ext)
Cc1ccc(C(=O)NCC(=O)Nc2ccc(C)c(S(=O)(=O)Nc3ccc(Cl)cc3)c2)s1	none (no result: sdo1 growth, Yeast growth inh, Yeast life ext)
Cc1cccc(C(=O)NC(=S)NNC(=O)c2ccc(Cl)cc2)c1	none
COCCNC(=S)Nc1ccccc1Cc1ccccc1	none (no result: sdo1 growth, Yeast growth inh, Yeast life ext)
COc1ccc(CC(=O)Nc2cc3oc4ccccc4c3cc2OC)cc1	RAM inhibit 12 | RAM 5-FOA inactive
CCOC(=O)c1oc2ccccc2c1CSc1nnnn1-c1ccc(OC)cc1	none
COc1ccccc1-c1noc(CCC(=O)Nc2cccc(C(F)(F)F)c2)n1	RAM inhibit 23 | RAM 5-FOA inactive
O=C(Nc1ccc(Cl)c(Cl)c1)c1ccc(Cn2cc(Cl)cn2)cc1	RAM inhibit 13 | RAM 5-FOA inactive
N#CC(c1ccc(F)cc1)c1ccc(C(=O)c2ccccc2)cc1 (stereo not given)	RAM inhibit 17 | RAM 5-FOA inactive
COCCn1c(=NC(=O)c2sc3ccccc3c2Cl)sc2cc(S(N)(=O)=O)ccc21	RAM inhibit 16 | RAM 5-FOA inactive
Nc1c(S(=O)(=O)c2ccccc2)c2nc3ccccc3nc2n1CCN1CCOCC1	none
Cn1c(N)c(N2CCN(c3ccccc3)CC2)c(=O)[nH]c1=O	none (no result: sdo1 growth, Yeast growth inh, Yeast life ext)
O=C(c1cc2c(F)cccc2s1)N1CCCC1	none (no result: sdo1 growth, Yeast growth inh, Yeast life ext)
O=[N+]([O-])c1cccc(/C=N/Nc2nc(NCc3ccccc3)nc(N3CCOCC3)n2)c1O	none (no result: sdo1 growth, Yeast growth inh, Yeast life ext)
CCOC(=O)c1c(NC(=O)CN2CCCc3ccccc32)sc(C)c1CC	RAM inhibit 15 | RAM 5-FOA inactive
CCCCCOC(=O)C1C(c2ccccc2)C(C(=O)O)C1c1ccccc1 (stereo not given)	RAM inhibit 15, Yeast life ext 32 | RAM 5-FOA inactive
COc1cc(NC(=O)COC(=O)Cc2ccc(-c3ccccc3)cc2)cc(OC)c1	RAM inhibit 17 | RAM 5-FOA inactive
O=S(=O)(c1ccc(Cl)c(C(F)(F)F)c1)N1CCN(c2ccccn2)CC1	none (no result: sdo1 growth, Yeast growth inh, Yeast life ext)
Cc1ccc(SCc2nc(-c3ccccc3)no2)cc1	none
C=CCn1c(SCc2csc(C)n2)nc2sc3c(c2c1=O)CCC(C)C3 (stereo not given)	RAM inhibit 15 (no result: Yeast life ext) | RAM 5-FOA inactive
Cc1ccccc1C(=O)NC(=S)Nc1ccc(Oc2ccc(Cl)cc2)cc1	RAM inhibit 13 | RAM 5-FOA inactive
O=C(O)c1ccc(N2C(=O)/C(=C/C=C/c3ccccc3)SC2=S)cc1	none (no result: sdo1 growth, Yeast growth inh, Yeast life ext)
Cn1c(=O)cc(OCCCC(=O)NCc2ccc(F)cc2Cl)c2ccccc21	RAM inhibit 16 (no result: sdo1 growth, Yeast growth inh, Yeast life ext) | RAM 5-FOA inactive
CCN(CC(O)CON=C1c2ccccc2-c2ccccc21)S(=O)(=O)c1ccc(Cl)cc1 (stereo not given)	RAM inhibit 20 | RAM 5-FOA inactive
C/C(=N\Nc1nc2c(s1)CCCC2)c1ccc(Cl)cc1	RAM inhibit 13 | RAM 5-FOA inactive
CCOC(=O)c1c(NC(=O)CSc2nnc(Cc3ccccc3)o2)sc(C)c1C	RAM inhibit 14 (no result: Yeast life ext) | RAM 5-FOA inactive
